# Key:
# NCI-H522 [1] = assay: Growth inhibition of human NCI-H522 cells assessed as cell growth at 10^-8 M incubated for 48 hrs by sulforhodamine B assay; type: functional; settings: NCI-H522, 48 h, read-out: Activity
# SK-MEL-28 = assay: Growth inhibition of human SK-MEL-28 cells incubated for 48 hrs by sulforhodamine B assay; type: functional; settings: SK-MEL-28, 48 h
# In short: (§1)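 Cells were plated at 5,000–40,000 per well according to doubling time and preincubated 24 h at 37 °C in 5% CO2; time-zero plates were then TCA-fixed. Five concentrations (10-fold or ½-log dilutions, DMSO stock) were incubated 48 h. Cells were TCA-fixed, stained with 0.4% SRB and read at 515 nm. GI50 was taken where [(Ti−Tz)/(C−Tz)]×100 = 50.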
# NCI-H460 = assay: Growth inhibition of human NCI-H460 cells assessed as cell growth at 10^-6 M incubated for 48 hrs by sulforhodamine B assay; type: functional; settings: NCI-H460, 48 h, read-out: Activity
# [2] = Growth inhibition of human TK10 cells assessed as cell growth at 10^-4 M incubated for 48 hrs by sulforhodamine B assay; type: functional; settings: TK-10, 48 h, read-out: Activity
# [3] = Growth inhibition of human SKOV3 cells assessed as cell growth at 10^-6 M incubated for 48 hrs by sulforhodamine B assay; type: functional; settings: SK-OV-3, 48 h, read-out: Activity
# [4] = Growth inhibition of human PC3 cells assessed as cell growth at 10^-7 M incubated for 48 hrs by sulforhodamine B assay; type: functional; settings: PC-3, 48 h, read-out: Activity
# [5] = Growth inhibition of human UACC62 cells assessed as cell growth at 10^-6 M incubated for 48 hrs by sulforhodamine B assay; type: functional; settings: UACC-62, 48 h, read-out: Activity
# Malme-3M = assay: Growth inhibition of human MALME-3M cells incubated for 48 hrs by sulforhodamine B assay; type: functional; in short: as §1
# A549 [6] = assay: Growth inhibition of human A549/ATCC cells assessed as cell growth at 10^-5 M incubated for 48 hrs by sulforhodamine B assay; type: functional; settings: A549, 48 h, read-out: Activity
# In short: (§2)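 Five-dose assay: five concentrations from 10-fold or ½-log serial dilutions. Cells are plated at 5,000–40,000 per well according to doubling time, grown 24 h, then exposed 48 h at 37 °C, 5% CO₂. Fixed with cold 50% TCA (final addition) for 60 min at 4 °C and stained with 0.4% SRB in 1% acetic acid. Bound dye is solubilized in 10 mM Tris base and read at 515 nm. GI₅₀ is where [(Ti−Tz)/(C−Tz)]×100 = 50, with a time-zero plate as Tz.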
# [7] = Growth inhibition of human SNB19 cells assessed as cell growth at 10^-8 M incubated for 48 hrs by sulforhodamine B assay; type: functional; settings: SNB-19, 48 h, read-out: Activity
# KM12 [8] = assay: Growth inhibition of human KM12 cells assessed as cell growth at 10 uM incubated for 48 hrs by sulforhodamine B assay; type: functional; settings: KM12, 48 h, read-out: Activity
# [9] = Growth inhibition of human LOXIMVI cells assessed as cell growth at 10 uM incubated for 48 hrs by sulforhodamine B assay; type: functional; settings: LOX IMVI, read-out: Activity
# [10] = Growth inhibition of human prostate cancer cells incubated for 48 hrs by sulforhodamine B assay; type: functional; settings: Cancer cell lines
# NCI-H322M = assay: Growth inhibition of human NCI-H322M cells assessed as cell growth at 10^-6 M incubated for 48 hrs by sulforhodamine B assay; type: functional; settings: read-out: Activity
# NCI-H522 [11] = assay: Growth inhibition of human NCI-H522 cells assessed as cell growth at 10^-5 M incubated for 48 hrs by sulforhodamine B assay; type: functional; settings: NCI-H522, 48 h, read-out: Activity
# [12] = Growth inhibition of human MOLT4 cells assessed as cell growth at 10^-6 M incubated for 48 hrs by sulforhodamine B assay; type: functional; settings: MOLT-4, 48 h, read-out: Activity
# NCI-H522 [13] = assay: Growth inhibition of human NCI-H522 cells assessed as cell growth at 10 uM incubated for 48 hrs by sulforhodamine B assay; type: functional; settings: NCI-H522, 48 h, read-out: Activity
# MDA-MB-435 = assay: Growth inhibition of human MDA-MB-435 cells assessed as cell growth at 10^-7 M incubated for 48 hrs by sulforhodamine B assay; type: functional; settings: MDA-MB-435, 48 h, read-out: Activity
# A549 [14] = assay: Growth inhibition of human A549/ATCC cells assessed as cell growth at 10^-8 M incubated for 48 hrs by sulforhodamine B assay; type: functional; settings: A549, 48 h, read-out: Activity; in short: as §2
# [15] = Growth inhibition of human TK10 cells assessed as cell growth at 10^-5 M incubated for 48 hrs by sulforhodamine B assay; type: functional; settings: TK-10, 48 h, read-out: Activity
# A549 [16] = assay: Growth inhibition of human A549/ATCC cells assessed as cell growth at 10^-6 M incubated for 48 hrs by sulforhodamine B assay; type: functional; settings: A549, 48 h, read-out: Activity; in short: as §2
# [17] = Growth inhibition of human LOXIMVI cells assessed as cell growth at 10^-8 M incubated for 48 hrs by sulforhodamine B assay; type: functional; settings: LOX IMVI, read-out: Activity
# U-251 = assay: Growth inhibition of human U251 cells assessed as cell growth at 10^-8 M incubated for 48 hrs by sulforhodamine B assay; type: functional; settings: U-251, 48 h, read-out: Activity
# [18] = Growth inhibition of human breast cancer cells incubated for 48 hrs by sulforhodamine B assay; type: functional; settings: Cancer cell lines
# KM12 [19] = assay: Growth inhibition of human KM12 cells assessed as cell growth at 10^-5 M incubated for 48 hrs by sulforhodamine B assay; type: functional; settings: KM12, 48 h, read-out: Activity
# [20] = Growth inhibition of human renal cancer cells incubated for 48 hrs by sulforhodamine B assay; type: functional; settings: Cancer cell lines
# [21] = Growth inhibition of human SW620 cells assessed as cell growth at 10^-6 M incubated for 48 hrs by sulforhodamine B assay; type: functional; settings: SW-620, 48 h, read-out: Activity
# Albumin = Albumin (Bos taurus, UniProt P02769); assay: Binding affinity to bovine serum albumin assessed as red shift in emission intensity up to 20 uM by fluorescence spectroscopic analysis relative to control; type: ADME; settings: cattle, isolated protein
# Sequence of Albumin (P02769 whole entry): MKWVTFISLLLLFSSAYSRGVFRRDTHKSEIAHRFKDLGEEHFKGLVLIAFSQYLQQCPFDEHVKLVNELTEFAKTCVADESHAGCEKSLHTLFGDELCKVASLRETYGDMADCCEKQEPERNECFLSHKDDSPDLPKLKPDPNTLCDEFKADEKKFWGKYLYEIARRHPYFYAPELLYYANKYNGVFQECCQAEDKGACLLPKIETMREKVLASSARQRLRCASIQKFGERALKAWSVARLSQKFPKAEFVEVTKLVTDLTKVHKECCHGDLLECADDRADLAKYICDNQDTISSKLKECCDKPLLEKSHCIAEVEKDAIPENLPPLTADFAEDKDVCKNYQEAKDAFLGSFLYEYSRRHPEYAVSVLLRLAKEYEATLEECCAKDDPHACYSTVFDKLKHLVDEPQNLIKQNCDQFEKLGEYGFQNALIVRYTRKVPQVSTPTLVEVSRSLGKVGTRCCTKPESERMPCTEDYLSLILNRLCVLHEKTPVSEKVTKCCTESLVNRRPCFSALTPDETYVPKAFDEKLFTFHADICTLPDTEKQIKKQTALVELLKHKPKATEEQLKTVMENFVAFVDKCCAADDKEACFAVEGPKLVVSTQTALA
# In short: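 Fluorescence titration of 10 µM BSA in 0.1 M phosphate buffer pH 7.4 with compound at 0–20 µM, diluted from DMSO stocks. Excitation 280 nm, slit 10 nm, 1 cm quartz cell, 300 K. Changes in the 350 nm Trp emission, new bands near 370–373 nm and isoemissive points are read against BSA alone.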
# 786-0 = assay: Growth inhibition of human 786-0 cells assessed as cell growth at 10^-7 M incubated for 48 hrs by sulforhodamine B assay; type: functional; settings: 786-0, 48 h, read-out: Activity; in short: as §2
# [22] = read-out: LC50 (the source's name)
# [23] = read-out: pLC50 (the source's name) (converted)
smiles,measurement,setting,value
Fc1ccc(-c2nc(Nc3ccc(-c4nc5ccccc5[nH]4)cc3)nc(N3CCOCC3)n2)cc1,growth at 0.01 µM,NCI-H522 [1],96%
same,GI50,SK-MEL-28; read-out: GI50,1800 nM
same,CC50,SK-MEL-28; [22],> 100 µM
same,TGI,SK-MEL-28; read-out: TGI,4.28 µM
same,GI50,SK-MEL-28; read-out: pGI50 (converted),1780 nM
same,CC50,SK-MEL-28; [23],> 100 µM
same,TGI,SK-MEL-28; read-out: pTGI (converted),4.27 µM
same,growth at 1 µM,NCI-H460,97%
same,growth at 100 µM,[2],-27%
same,growth at 1 µM,[3],101%
same,growth at 0.1 µM,[4],105%
same,growth at 1 µM,[5],86%
same,GI50,Malme-3M; read-out: GI50,2050 nM
same,CC50,Malme-3M; [22],7.63 µM
same,TGI,Malme-3M; read-out: TGI,3.95 µM
same,GI50,Malme-3M; read-out: pGI50 (converted),2040 nM
same,CC50,Malme-3M; [23],7.59 µM
same,TGI,Malme-3M; read-out: pTGI (converted),3.98 µM
same,growth at 10 µM,A549 [6],3%
same,growth at 0.01 µM,[7],102%
same,growth at 10 µM,KM12 [8],12.4%
same,growth at 10 µM,[9],-75.6%
same,GI50,[10],3.46 µM
same,TGI,[10],6.66 µM
same,CC50,[10]; [22],> 100 µM
same,growth at 1 µM,NCI-H322M,93%
same,growth at 10 µM,NCI-H522 [11],-30%
same,growth at 1 µM,[12],87%
same,growth at 10 µM,NCI-H522 [13],11.9%
same,growth at 0.1 µM,MDA-MB-435,102%
same,growth at 0.01 µM,A549 [14],95%
same,growth at 10 µM,[15],-7%
same,growth at 1 µM,A549 [16],99%
same,growth at 0.01 µM,[17],98%
same,growth at 0.01 µM,U-251,101%
same,GI50,[18],2090 nM
same,TGI,[18],5.55 µM
same,CC50,[18]; [22],> 100 µM
same,growth at 10 µM,KM12 [19],-28%
same,GI50,[20],2030 nM
same,TGI,[20],7.36 µM
same,CC50,[20]; [22],7.83 µM
same,growth at 1 µM,[21],100%
same,Activity,Albumin,23 nm
same,growth at 0.1 µM,786-0,97%

# From ChEMBL document CHEMBL3808334, “Synthesis and in vitro evaluation of novel triazine analogues as anticancer agents and their interaction studies with bovine serum albumin” (Eur J Med Chem, 2016)
